The test system of test [1] is Staphylococcus aureus. The test is described as follows: Antibacterial activity against Staphylococcus aureus ATCC 6538p. Format: functional.
For test [2], the system named is Bacillus subtilis. The test is described as follows: Antibacterial activity against Bacillus subtilis ATCC 6633. Type of test: functional.
The subject of test [3] is Kocuria rhizophila. The test is described as follows: Antibacterial activity against Kocuria rhizophila NBRC 12708. Format: functional.
In test [4] the test system is Salmonella enterica. Put plainly: Antibacterial activity against Salmonella enterica ATCC 14028. Type of test: functional.
Test [5] has as its system Proteus hauseri. The test is described as follows: Antibacterial activity against Proteus hauseri NBRC 3851. Type of test: functional.
Test [6] relates to Escherichia coli. Put plainly: Antibacterial activity against Escherichia coli ATCC 35270. Format: functional.
For test [7], the system named is A549. Put plainly: Cytotoxicity against human A549 cells. Format: functional, cell-based.
Test [8] in a line: Cytotoxicity against human HCT116 cells. Type of test: functional, cell-based. The following applies: HCT-116.
The nature of test [9]: Cytotoxicity against human SNU638 cells. Format: functional, cell-based. The following applies: SNU-638.
For test [10], the system named is K562. Put plainly: Cytotoxicity against human K562 cells. Format: functional, cell-based.
Test [11] is described as follows: Cytotoxicity against human SKHEP1 cells. The following applies: SK-HEP1. Type of test: functional, cell-based.
In test [12] the test system is MDA-MB-231. The test is described as follows: Cytotoxicity against human MDA-MB-231 cells. Format: functional, cell-based.
For test [13], the system named is Candida albicans. Put plainly: Antifungal activity against Candida albicans. Format: functional, organism-based.
Test [14] concerns Aspergillus fumigatus. Put plainly: Antifungal activity against Aspergillus fumigatus. Format: functional, organism-based.
The nature of test [15]: Inhibition of Candida albicans isocitrate lyase using isocitrate substrate. Summed up:
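Recombinant ICL at 2.5 μg/mL in 20 mM sodium phosphate buffer, pH 7.0, with 1.27 mM threo-DL(+)-isocitrate, 3.75 mM MgCl2 and 4.1 mM phenylhydrazine. Reaction started on substrate addition, with or without inhibitor in DMSO (0.5% final). After 30 min at 37 °C, glyoxylate phenylhydrazone was read at 324 nm. Percent inhibition was taken against an inhibitor-free control, with 3-nitropropionic acid as positive control.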

Calls of active or inactive are those of the source. The rule behind the calls is not given here.

`CO[C@@H](C[C@@H](C)[C@@H](O)/C=C/C=C/CNC(=O)C(C)(C)[C@H](O)/C(C)=C/C=C/C=C/C(C)=C(\C)[N+](=O)[O-])[C@]1(O)[C@@H](C)C(=O)N(C)[C@@]12COC2=O`: the MIC in test [1], in [2], in test [3], in [4], in [5] and in test [6] was above 128 µg/mL throughout. The IC50 in test [7], in test [8], in test [9], in test [10], in test [11] and in test [12] was above 100 µM each time. Also, the IC50 in test [15] (read-out: IC50) is 40 µM. Also, the result in [13] and in test [14] was inactive.
Take `CO[C@@H](C[C@@H](C)[C@@H](O)/C=C/C=C/CNC(=O)C(C)(C)[C@H](O)\C(C)=C/C=C/C=C/C(C)=C(\C)[N+](=O)[O-])[C@]1(O)[C@@H](C)C(=O)N(C)[C@]12C(=O)O[C@@H]2C`: the MIC in test [1], in test [2], in test [3], in test [4], in test [5] and in test [6] was above 128 µg/mL throughout. Besides, the IC50 in [7], in [8], in [9], in test [10], in test [11] and in [12] was above 100 µM in each case. Also, in [15] (read-out: IC50), the IC50 amounted to 120 µM. The result in test [13] and in test [14] was inactive.
Take `COC(CC(C)C(O)/C=C/C=C/CNC(=O)C(C)(C)C(O)\C(C)=C/C=C\C=C\C(C)=C(/C)[N+](=O)[O-])C1(O)C(C)C(=O)N(C)C12C(=O)OC2C` (stereo unspecified) [LAJOLLAMYCIN]: the MIC in test [1], in test [2], in [3], in [4], in test [5] and in [6] was above 128 µg/mL each time. Besides, the IC50 in [7], in test [8], in test [9], in [10], in test [11] and in test [12] was above 100 µM throughout. In addition, the IC50 in test [15] (read-out: IC50) amounted to 42 µM. In addition, the result in test [13] and in test [14] was inactive.
Turning to `O=C(O)CC[N+](=O)[O-]`, the IC50 in test [15] is 4.2 µg/mL.
`CO[C@@H](C[C@@H](C)[C@@H](O)/C=C/C=C/CNC(=O)C(C)(C)[C@H](O)/C(C)=C/C=C/C=C/C(C)=C(\C)[N+](=O)[O-])[C@]1(O)[C@@H](C)C(=O)N(C)[C@]12C(=O)O[C@@H]2C`: the MIC in test [1], in test [2], in test [3], in [4], in test [5] and in test [6] was above 128 µg/mL throughout. Further, the IC50 in [7], in [8], in test [9], in test [10], in [11] and in test [12] was above 100 µM throughout. Besides, the IC50 in test [15] (read-out: IC50) worked out at 50 µM. In addition, the outcome in test [13] and in test [14] was inactive.

The values are drawn from ChEMBL document CHEMBL3351291, “Lajollamycins, nitro group-bearing spiro-β-lactone-γ-lactams obtained from a marine-derived Streptomyces sp” (J Nat Prod, 2014).
